Positions count from the first letter of the chain named.
Key:
Conditions in all cases: stereoisomer not certain
[1] = tested on: T1, O2T11
T1 sequence (whole entry): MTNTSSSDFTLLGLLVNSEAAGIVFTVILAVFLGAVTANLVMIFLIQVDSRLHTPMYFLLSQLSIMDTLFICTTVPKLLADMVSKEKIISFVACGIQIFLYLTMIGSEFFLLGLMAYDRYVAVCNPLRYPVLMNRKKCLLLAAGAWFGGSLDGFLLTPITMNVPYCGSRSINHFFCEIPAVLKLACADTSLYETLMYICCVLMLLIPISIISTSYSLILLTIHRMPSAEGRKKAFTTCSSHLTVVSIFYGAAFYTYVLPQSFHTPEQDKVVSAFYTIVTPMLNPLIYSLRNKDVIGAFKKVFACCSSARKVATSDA
Method in brief: (§1)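 Whether a receptor–molecule pair is responsive (active) rests on the original authors' judgment that its measured signal was statistically different from baseline. Pairs without that judgment are non-responsive (inactive). Sources used varied assay methods, commonly transient luciferase assays in mammalian cell lines.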

[2] = tested on: T2, O2T27 L36V V134D
T2 sequence (whole entry): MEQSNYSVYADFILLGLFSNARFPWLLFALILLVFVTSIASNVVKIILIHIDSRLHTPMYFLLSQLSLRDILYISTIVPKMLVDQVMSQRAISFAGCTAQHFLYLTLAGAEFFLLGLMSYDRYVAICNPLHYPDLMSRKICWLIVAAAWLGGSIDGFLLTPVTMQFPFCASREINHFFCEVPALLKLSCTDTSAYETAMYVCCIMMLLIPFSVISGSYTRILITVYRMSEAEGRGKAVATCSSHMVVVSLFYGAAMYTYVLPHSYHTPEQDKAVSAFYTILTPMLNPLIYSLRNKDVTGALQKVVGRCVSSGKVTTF
Method in brief: as §1

[3] = tested on: T3, O2T29 Q24R
T3 sequence (whole entry): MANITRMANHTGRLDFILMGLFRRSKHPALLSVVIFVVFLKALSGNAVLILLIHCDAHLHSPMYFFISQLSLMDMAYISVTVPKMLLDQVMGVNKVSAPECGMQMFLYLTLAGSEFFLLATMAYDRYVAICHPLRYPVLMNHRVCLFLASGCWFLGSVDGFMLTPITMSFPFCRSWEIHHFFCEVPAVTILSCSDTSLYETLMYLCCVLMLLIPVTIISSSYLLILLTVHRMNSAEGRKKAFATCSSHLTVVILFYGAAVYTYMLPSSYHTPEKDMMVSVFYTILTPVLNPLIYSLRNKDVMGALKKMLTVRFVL
Method in brief: as §1

[4] = tested on: T4, O2T33 A169V
T4 sequence (whole entry): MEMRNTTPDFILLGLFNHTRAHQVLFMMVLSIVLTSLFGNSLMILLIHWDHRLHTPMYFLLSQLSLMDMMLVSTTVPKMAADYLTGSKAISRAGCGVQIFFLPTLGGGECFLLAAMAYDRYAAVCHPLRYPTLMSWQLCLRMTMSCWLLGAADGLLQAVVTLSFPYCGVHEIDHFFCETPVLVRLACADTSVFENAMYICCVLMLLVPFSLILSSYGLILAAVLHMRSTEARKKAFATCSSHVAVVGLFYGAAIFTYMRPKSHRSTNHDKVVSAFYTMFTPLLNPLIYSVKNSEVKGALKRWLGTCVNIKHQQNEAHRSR
Method in brief: as §1

[5] = tested on: T5, O2T33 G297E I309L
T5 sequence (whole entry): T4 sequence (whole entry) with V169A, G297E, I309L
Method in brief: as §1

[6] = tested on: T6, O2T34 Q6P R267P
T6 sequence (whole entry): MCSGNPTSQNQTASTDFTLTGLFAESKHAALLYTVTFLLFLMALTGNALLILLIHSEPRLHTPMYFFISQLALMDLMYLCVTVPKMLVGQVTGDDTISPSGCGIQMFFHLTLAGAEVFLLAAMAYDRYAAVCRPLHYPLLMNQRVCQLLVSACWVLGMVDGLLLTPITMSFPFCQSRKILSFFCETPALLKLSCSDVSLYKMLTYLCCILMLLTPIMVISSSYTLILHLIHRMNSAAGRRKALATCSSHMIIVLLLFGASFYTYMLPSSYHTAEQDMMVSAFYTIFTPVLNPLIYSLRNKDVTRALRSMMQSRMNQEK
Method in brief: as §1

[7] = tested on: T7, O2T34 R267P
T7 sequence (whole entry): T6 sequence (whole entry) with P6Q
Method in brief: as §1

[8] = tested on: T8, O4A47
T8 sequence (whole entry): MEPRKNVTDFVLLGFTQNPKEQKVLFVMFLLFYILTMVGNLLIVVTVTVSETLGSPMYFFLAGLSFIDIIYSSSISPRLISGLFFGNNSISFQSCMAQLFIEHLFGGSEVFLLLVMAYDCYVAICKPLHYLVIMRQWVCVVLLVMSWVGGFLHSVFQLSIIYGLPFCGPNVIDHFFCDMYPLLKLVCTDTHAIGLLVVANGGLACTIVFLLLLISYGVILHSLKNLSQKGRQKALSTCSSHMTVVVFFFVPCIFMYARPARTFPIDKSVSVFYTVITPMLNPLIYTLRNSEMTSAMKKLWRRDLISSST
Method in brief: as §1

[9] = tested on: O4C46 S240F C252Y K288R
Method in brief: as §1

[10] = tested on: T9, O4F15 A272T
T9 sequence (whole entry): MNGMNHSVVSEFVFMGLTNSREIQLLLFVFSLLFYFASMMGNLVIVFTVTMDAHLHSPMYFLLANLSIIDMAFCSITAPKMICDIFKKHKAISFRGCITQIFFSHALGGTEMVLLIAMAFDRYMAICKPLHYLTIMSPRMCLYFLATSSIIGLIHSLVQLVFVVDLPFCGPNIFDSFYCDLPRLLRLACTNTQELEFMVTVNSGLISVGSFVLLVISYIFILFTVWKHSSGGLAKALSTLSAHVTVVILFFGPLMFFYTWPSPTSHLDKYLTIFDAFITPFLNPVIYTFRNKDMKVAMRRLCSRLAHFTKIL
Method in brief: as §1

[11] = tested on: T10, O4F15 S149F
T10 sequence (whole entry): T9 sequence (whole entry) with S149F, T272A
Method in brief: as §1

[12] = tested on: T11, O4F17
T11 sequence (whole entry): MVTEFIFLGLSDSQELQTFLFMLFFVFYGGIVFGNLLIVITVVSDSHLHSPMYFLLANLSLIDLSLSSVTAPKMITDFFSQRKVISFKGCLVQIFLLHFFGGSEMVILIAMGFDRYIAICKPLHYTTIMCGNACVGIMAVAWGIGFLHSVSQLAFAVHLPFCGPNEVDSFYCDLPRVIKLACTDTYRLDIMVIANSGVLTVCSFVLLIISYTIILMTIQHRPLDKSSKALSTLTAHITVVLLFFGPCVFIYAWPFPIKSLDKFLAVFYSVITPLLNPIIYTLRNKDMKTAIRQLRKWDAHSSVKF
Method in brief: as §1

[13] = tested on: T12, O4F17; remark: listed apart in the source
T12 sequence (whole entry): T11 sequence (whole entry) with E15G, Q293R
Method in brief: as §1

[14] = tested on: T13, O4F21 F44L
T13 sequence (whole entry): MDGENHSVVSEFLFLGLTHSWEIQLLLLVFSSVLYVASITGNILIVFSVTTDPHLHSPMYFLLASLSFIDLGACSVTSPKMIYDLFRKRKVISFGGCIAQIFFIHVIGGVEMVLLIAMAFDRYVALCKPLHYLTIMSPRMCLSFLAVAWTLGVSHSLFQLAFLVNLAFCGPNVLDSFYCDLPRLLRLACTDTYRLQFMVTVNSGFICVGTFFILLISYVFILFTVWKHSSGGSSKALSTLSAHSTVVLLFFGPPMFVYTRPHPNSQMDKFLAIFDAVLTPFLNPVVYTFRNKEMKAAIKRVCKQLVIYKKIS
Method in brief: as §1

[15] = tested on: T14, O51A7 E8D
T14 sequence (whole entry): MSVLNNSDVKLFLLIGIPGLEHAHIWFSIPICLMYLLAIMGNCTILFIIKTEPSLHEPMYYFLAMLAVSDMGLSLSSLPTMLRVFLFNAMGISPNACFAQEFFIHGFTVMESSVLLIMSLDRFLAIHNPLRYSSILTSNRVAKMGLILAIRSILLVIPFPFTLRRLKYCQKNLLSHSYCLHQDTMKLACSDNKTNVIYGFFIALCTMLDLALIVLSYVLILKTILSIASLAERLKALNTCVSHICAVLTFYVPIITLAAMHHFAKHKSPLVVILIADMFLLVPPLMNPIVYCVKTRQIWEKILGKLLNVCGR
Method in brief: as §1

[16] = tested on: T15, O51B2 C120R C209S P283S
T15 sequence (whole entry): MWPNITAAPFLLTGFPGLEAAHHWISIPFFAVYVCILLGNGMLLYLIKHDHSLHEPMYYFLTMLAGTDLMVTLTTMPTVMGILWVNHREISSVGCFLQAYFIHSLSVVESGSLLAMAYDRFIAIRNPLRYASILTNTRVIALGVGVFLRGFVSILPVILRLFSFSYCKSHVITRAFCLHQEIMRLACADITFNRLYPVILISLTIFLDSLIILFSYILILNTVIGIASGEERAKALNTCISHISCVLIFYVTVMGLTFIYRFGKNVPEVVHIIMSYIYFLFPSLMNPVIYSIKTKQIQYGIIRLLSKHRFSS
Method in brief: as §1

[17] = tested on: T16, O51B4 M147T
T16 sequence (whole entry): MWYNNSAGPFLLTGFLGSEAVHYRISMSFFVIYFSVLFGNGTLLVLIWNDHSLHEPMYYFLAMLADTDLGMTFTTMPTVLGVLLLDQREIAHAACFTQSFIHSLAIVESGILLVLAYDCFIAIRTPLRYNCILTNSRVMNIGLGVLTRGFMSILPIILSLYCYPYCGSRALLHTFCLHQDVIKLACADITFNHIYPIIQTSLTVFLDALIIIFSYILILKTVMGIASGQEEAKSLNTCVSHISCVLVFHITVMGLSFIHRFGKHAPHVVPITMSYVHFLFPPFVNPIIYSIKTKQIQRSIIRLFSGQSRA
Method in brief: as §1

[18] = tested on: T17, O51B4
T17 sequence (whole entry): T16 sequence (whole entry) with V36I
Method in brief: as §1

[19] = tested on: T18, O51B5 G5S I102T P160L
T18 sequence (whole entry): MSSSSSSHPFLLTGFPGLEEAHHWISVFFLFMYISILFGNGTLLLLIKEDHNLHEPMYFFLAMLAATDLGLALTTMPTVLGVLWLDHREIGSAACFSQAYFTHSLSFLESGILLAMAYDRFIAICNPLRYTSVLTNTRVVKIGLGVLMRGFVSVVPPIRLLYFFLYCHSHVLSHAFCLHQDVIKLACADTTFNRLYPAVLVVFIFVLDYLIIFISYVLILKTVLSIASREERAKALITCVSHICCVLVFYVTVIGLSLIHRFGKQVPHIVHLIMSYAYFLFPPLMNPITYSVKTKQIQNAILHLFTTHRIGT
Method in brief: as §1

[20] = tested on: T19, O51D1 I89V
T19 sequence (whole entry): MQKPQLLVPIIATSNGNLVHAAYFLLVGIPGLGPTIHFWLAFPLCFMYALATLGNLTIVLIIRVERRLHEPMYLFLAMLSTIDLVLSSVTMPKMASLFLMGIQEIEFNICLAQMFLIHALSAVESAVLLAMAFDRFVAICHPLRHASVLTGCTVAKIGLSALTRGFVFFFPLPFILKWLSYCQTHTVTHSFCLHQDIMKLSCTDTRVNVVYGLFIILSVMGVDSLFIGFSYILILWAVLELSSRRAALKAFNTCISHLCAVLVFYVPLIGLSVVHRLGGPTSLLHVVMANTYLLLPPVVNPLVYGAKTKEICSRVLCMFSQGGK
Method in brief: as §1

Measured: odorant receptor agonist call;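 further: active if original authors judged signal statistically different from baseline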

CC1=C(O)C(=O)OC1C (stereo not given)
inactive: all assays above

CCCC(S)CCOC(C)=O (stereo not given)
inactive: all assays above

CC1=C(O)C(=O)C(C)O1 (stereo not given)
inactive: all assays above

Cc1cnc(C)c(C)n1
inactive: all assays above

— the M2OR odorant receptor database
